According to ChEMBL document CHEMBL1150393, “Evaluation of radiolabeled (hetero)aromatic analogues of N-(2-diethylaminoethyl)-4-iodobenzamide for imaging and targeted radionuclide therapy of melanoma” (J Med Chem, 2008):

Key:
Details in all cases: in vivo
[1] = Ratio of drug level in tumor to brain of C57BL/6 mouse bearing mouse B16-F0 cells at 0.74 to 0.92 MBq, iv after 3 hrs; type: ADME, organism-based
How it was run: (§1)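 Tumour and organ radioactive concentrations came from whole-body cryosection counting (40 µm slices, eight per mouse, two mice per time) after tail-vein injection of the [¹²⁵I]-labelled compound (0.1 µmol) into male C57BL6 mice bearing s.c. B16-F0 melanoma. Each value is the ratio of the tumour concentration to the organ concentration.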

[2] = Biodistribution in tumor of C57BL/6 mouse bearing mouse B16-F0 cells at 0.74 to 0.92 MBq, iv after 24 hrs; type: ADME, organism-based, Neoplasm
How it was run: (§2)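 [¹²⁵I]-labelled compound given iv by tail vein (0.1 µmol per mouse) to male C57BL6 mice bearing s.c. B16-F0 flank tumours (5 × 10⁵ cells in PBS). Two mice per time point were killed by CO₂, frozen in liquid nitrogen and cut into 40 µm cryosections, eight slices per mouse. Slice radioactivity was read on a multiwire proportional counter, converted to kBq/g and reported as %ID/g.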

[3] = Biodistribution in uvea of C57BL/6 mouse bearing mouse B16-F0 cells at 0.74 to 0.92 MBq, iv after 1 hr; type: ADME, organism-based, Uveal tract; how it was run: as §2
[4] = Biodistribution in Stomach content of C57BL/6 mouse bearing mouse B16-F0 cells at 0.74 to 0.92 MBq, iv after 3 hrs; type: ADME, organism-based
How it was run: (§3)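 Male C57BL6 mice with s.c. left-flank B16-F0 melanoma (5 × 10⁵ cells in PBS). Two mice per time point frozen in liquid nitrogen after CO₂ sacrifice. Eight 40 µm whole-body cryosections per mouse read by multiwire proportional counter. cpm/mm² converted to kBq/g and expressed as %ID/g.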

[5] = Biodistribution in tumor of C57BL/6 mouse bearing mouse B16-F0 cells at 0.74 to 0.92 MBq, iv after 3 hrs; type: ADME, organism-based, Neoplasm; how it was run: as §2
Lung [6] = assay: Biodistribution in lung of C57BL/6 mouse bearing mouse B16-F0 cells at 0.74 to 0.92 MBq, iv after 6 hrs; type: ADME, organism-based; how it was run: as §3
[7] = Biodistribution in Stomach content of C57BL/6 mouse bearing mouse B16-F0 cells at 0.74 to 0.92 MBq, iv after 1 hr; type: ADME, organism-based; how it was run: as §3
Liver [8] = assay: Biodistribution in liver of C57BL/6 mouse bearing mouse B16-F0 cells at 0.74 to 0.92 MBq, iv after 3 hrs; type: ADME, organism-based; how it was run: as §3
[9] = Biodistribution in Stomach content of C57BL/6 mouse bearing mouse B16-F0 cells at 0.74 to 0.92 MBq, iv after 6 hrs; type: ADME, organism-based; how it was run: as §3
Muscle tissue [10] = assay: Biodistribution in muscle of C57BL/6 mouse bearing mouse B16-F0 cells at 0.74 to 0.92 MBq, iv after 6 hrs; type: ADME, organism-based; how it was run: as §3
Liver [11] = assay: Biodistribution in liver of C57BL/6 mouse bearing mouse B16-F0 cells at 0.74 to 0.92 MBq, iv after 6 hrs; type: ADME, organism-based; how it was run: as §3
[12] = Biodistribution in uvea of C57BL/6 mouse bearing mouse B16-F0 cells at 0.74 to 0.92 MBq, iv after 6 hrs; type: ADME, organism-based, Uveal tract; how it was run: as §2
Thyroid gland [13] = assay: Biodistribution in thyroid of C57BL/6 mouse bearing mouse B16-F0 cells at 0.74 to 0.92 MBq, iv after 6 hrs; type: ADME, organism-based; how it was run: as §2
Blood [14] = assay: Biodistribution in blood of C57BL/6 mouse bearing mouse B16-F0 cells at 0.74 to 0.92 MBq, iv after 1 hr; type: ADME, organism-based; how it was run: as §3
[15] = Ratio of drug level in tumor to liver of C57BL/6 mouse bearing mouse B16-F0 cells at 0.74 to 0.92 MBq, iv after 3 hrs; type: ADME, organism-based; how it was run: as §1
Lung [16] = assay: Biodistribution in lung of C57BL/6 mouse bearing mouse B16-F0 cells at 0.74 to 0.92 MBq, iv after 1 hr; type: ADME, organism-based; how it was run: as §3
Spleen [17] = assay: Biodistribution in spleen of C57BL/6 mouse bearing mouse B16-F0 cells at 0.74 to 0.92 MBq, iv after 3 hrs; type: ADME, organism-based; how it was run: as §2
[18] = Ratio of drug level in tumor to lung of C57BL/6 mouse bearing mouse B16-F0 cells at 0.74 to 0.92 MBq, iv after 6 hrs; type: ADME, organism-based; how it was run: as §1
[19] = Biodistribution in Stomach content of C57BL/6 mouse bearing mouse B16-F0 cells at 0.74 to 0.92 MBq, iv after 24 hrs; type: ADME, organism-based; how it was run: as §3
Pancreas = assay: Biodistribution in pancreas of C57BL/6 mouse bearing mouse B16-F0 cells at 0.74 to 0.92 MBq, iv after 1 hr; type: ADME, organism-based; how it was run: as §3
[20] = Ratio of drug level in tumor to brain of C57BL/6 mouse bearing mouse B16-F0 cells at 0.74 to 0.92 MBq, iv after 1 hr; type: ADME, organism-based; how it was run: as §1
[21] = Biodistribution in intestinal content of C57BL/6 mouse bearing mouse B16-F0 cells at 0.74 to 0.92 MBq, iv after 3 hrs; type: ADME, organism-based; how it was run: as §3
[22] = Ratio of drug level in tumor to liver of C57BL/6 mouse bearing mouse B16-F0 cells at 0.74 to 0.92 MBq, iv after 1 hr; type: ADME, organism-based; how it was run: as §1
Muscle tissue [23] = assay: Biodistribution in muscle of C57BL/6 mouse bearing mouse B16-F0 cells at 0.74 to 0.92 MBq, iv after 3 hrs; type: ADME, organism-based; how it was run: as §3
Blood [24] = assay: Biodistribution in blood of C57BL/6 mouse bearing mouse B16-F0 cells at 0.74 to 0.92 MBq, iv after 3 hrs; type: ADME, organism-based; how it was run: as §3
Thyroid gland [25] = assay: Biodistribution in thyroid of C57BL/6 mouse bearing mouse B16-F0 cells at 0.74 to 0.92 MBq, iv after 3 hrs; type: ADME, organism-based; how it was run: as §2
[26] = Ratio of drug level in tumor to liver of C57BL/6 mouse bearing mouse B16-F0 cells at 0.74 to 0.92 MBq, iv after 6 hrs; type: ADME, organism-based; how it was run: as §1
[27] = Biodistribution in tumor of C57BL/6 mouse bearing mouse B16-F0 cells at 0.74 to 0.92 MBq, iv after 6 hrs; type: ADME, organism-based, Neoplasm; how it was run: as §2
[28] = Drug excretion in mouse B16-F0 cells bearing C57BL/6 mouse urine at 0.74 to 0.92 MBq, iv after 72 hrs; type: ADME, organism-based
How it was run: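 Urine was collected from two B16-F0 tumour-bearing C57BL6 mice for up to 72 h after iv tail-vein injection of the [¹²⁵I]-labelled compound (0.1 µmol). Samples were counted to give cumulative urinary excretion as %ID.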

[29] = Biodistribution in uvea of C57BL/6 mouse bearing mouse B16-F0 cells at 0.74 to 0.92 MBq, iv after 72 hrs; type: ADME, organism-based, Uveal tract; how it was run: as §2
Kidney = assay: Biodistribution in kidney of C57BL/6 mouse bearing mouse B16-F0 cells at 0.74 to 0.92 MBq, iv after 6 hrs; type: ADME, organism-based; how it was run: as §3
Spleen [30] = assay: Biodistribution in spleen of C57BL/6 mouse bearing mouse B16-F0 cells at 0.74 to 0.92 MBq, iv after 6 hrs; type: ADME, organism-based; how it was run: as §2

Row | SMILES | Ratio [1] | Drug uptake [2] | Drug uptake [3] | Drug uptake [4] | Drug uptake [5] | Drug uptake (Lung [6]) | Drug uptake [7] | Drug uptake (Liver [8]) | Drug uptake [9] | Drug uptake (Muscle tissue [10]) | Drug uptake (Liver [11]) | Drug uptake [12] | Drug uptake (Blood [14]) | Ratio [15] | Drug uptake (Lung [16]) | Drug uptake (Spleen [17]) | Ratio [18] | Drug uptake [19] | Drug uptake (Pancreas) | Ratio [20] | other results
1 | CCN(CC)CCNC(=O)c1ccc2cncc([125I])c2n1.Cl.Cl | 32.18 | 8.4 % ID/g | 24.11 % ID/g | 9.76 % ID/g | 13.9 % ID/g | 1.26 % ID/g | 17.58 % ID/g | 2.27 % ID/g | 9.17 % ID/g | 0.24 % ID/g | 1.49 % ID/g | 13.15 % ID/g | 2.21 % ID/g | 6.1 | 2.36 % ID/g | 0.93 % ID/g | 9.03 | 0.62 % ID/g | 1.78 % ID/g | 27.14 | Drug uptake (Thyroid gland [13]): 56.95 % ID/g; Drug uptake [21]: 47.65 % ID/g; Ratio [22]: 5.92; Drug uptake (Muscle tissue [23]): 0.43 % ID/g; Drug uptake (Blood [24]): 1.88 % ID/g; Drug uptake (Thyroid gland [25]): 41.44 % ID/g; Ratio [26]: 7.69; Drug uptake [27]: 11.4 % ID/g; Activity [28]: 68.9%; Drug uptake [29]: 13.06 % ID/g; Drug uptake (Kidney): 1.2 % ID/g
2 | CCN(CC)CCNC(=O)c1ccc2cc([125I])ccc2c1.Cl | 14.6 | 7 % ID/g | 13.21 % ID/g | 24.69 % ID/g | 11.4 % ID/g | 2.12 % ID/g | 27.82 % ID/g | 4.75 % ID/g | 10.79 % ID/g | 0.38 % ID/g | 2.73 % ID/g | 12.76 % ID/g | 2.97 % ID/g | 2.4 | 11.82 % ID/g | 2.59 % ID/g | 4.22 | 3.1 % ID/g | 10.18 % ID/g | 2.97 | Drug uptake (Spleen [30]): 8.05 % ID/g; Drug uptake [21]: 25.85 % ID/g; Ratio [22]: 1.37; Drug uptake (Muscle tissue [23]): 0.83 % ID/g; Drug uptake (Blood [24]): 1.77 % ID/g; Ratio [26]: 3.28; Drug uptake [27]: 9 % ID/g; Activity [28]: 43.7%; Drug uptake [29]: 7.84 % ID/g; Drug uptake (Kidney): 3.07 % ID/g
